Laboratory results: ChEMBL document CHEMBL1140898, “Targeting the fatty acid biosynthesis enzyme, beta-ketoacyl-acyl carrier protein synthase III (PfKASIII), in the identification of novel antimalarial agents” (J Med Chem, 2009)

Assays:
[1] = Inhibition of Plasmodium falciparum KAS3 expressed in Escherichia coli assessed as transfer of [1-14C]acetyl-CoA to [1-14C]acetyl-ACP
Method in brief: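 Recombinant 6xHIS-tagged P. falciparum KASIII and 6xHIS-ACP expressed in E. coli and purified. Radiometric filter assay of [1-14C]-acetyl-CoA transfer to ACP, 25 min at 37 °C, quenched with 10% TCA. Product captured on P81 cellulose filters, washed with TCA and counted by scintillation. […] IC50 by variable-slope nonlinear regression, curves accepted at R2 >0.80.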

Plasmodium falciparum [2] = assay: Antimalarial activity against […] by [3H]hypoxanthine uptake; format: functional, organism-based
Plasmodium falciparum [3] = assay: Antimalarial activity against […] by [3H]hypoxanthine uptake; format: functional, organism-based
[4] = Cytotoxicity against mouse J774.G8 cells after 72 hrs by MTS assay; format: cell-based
Method in brief: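 Murine J774 macrophage subclone G8 grown in DMEM with 10% fetal calf serum, 2 mM L-glutamine, 50 μg/mL gentamicin, 5% CO2, 37 °C. Seeded at 1 × 10^4 cells/well and left 24 h. Compound dilutions in medium or vehicle added, then 72 h exposure. MTS tetrazolium added for 1–2 h at 37 °C, OD read at 490 nm. Vehicle control values subtracted.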

Plasmodium falciparum [5] = assay: Antimalarial activity against Plasmodium falciparum TM91C235 by [3H]hypoxanthine uptake; format: functional, organism-based
[6] = Therapeutic index, ratio of IC50 for mice (Mus musculus) J774.G8 cells to IC50 for chloroquine-resistant Plasmodium falciparum W2; details: J774.G8 cells versus Plasmodium falciparum W2

Oc1ccc(Cl)cc1Sc1cc(Cl)ccc1O [FENTICLOR]
IC50 [1]: 3.1 µM
IC50 (Plasmodium falciparum [2]): 21.5 µM
IC50 (Plasmodium falciparum [3]): 20.5 µM

O=S(=O)(c1cccc(S(=O)(=O)c2cc(O)ccc2O)c1)c1cc(O)ccc1O
IC50 [4]: > 1180 µM
IC50 [1]: 38.2 µM
IC50 (Plasmodium falciparum [2]): 7.1 µM
IC50 (Plasmodium falciparum [5]): 4.5 µM
IC50 (Plasmodium falciparum [3]): 26 µM
selectivity ratio [6]: > 169

Cc1ccc(S(=O)(=O)c2ccc3ccccc3c2)cc1
IC50 [4]: > 1770 µM
IC50 [1]: 53.7 µM
IC50 (Plasmodium falciparum [2]): > 230 µM
IC50 (Plasmodium falciparum [5]): > 230 µM
IC50 (Plasmodium falciparum [3]): > 230 µM

O=c1ss/c(=N\c2ccccc2)n1-c1ccccc1
IC50 [1]: 0.5 µM
IC50 (Plasmodium falciparum [2]): 8 µM
IC50 (Plasmodium falciparum [3]): 8 µM

Oc1ccc2ccccc2c1SSc1c(O)ccc2ccccc12
IC50 [4]: > 1430 µM
IC50 [1]: 0.13 µM
IC50 (Plasmodium falciparum [2]): 6.6 µM
IC50 (Plasmodium falciparum [3]): 7.2 µM
selectivity ratio [6]: > 204

C/C(=C/C(=O)OC(C)c1ccccc1)OP1(=O)OC(C)C(C)O1 (stereo unspecified)
IC50 [1]: 25.8 µM
IC50 (Plasmodium falciparum [2]): > 49.9 µM
IC50 (Plasmodium falciparum [3]): 20.4 µM

CC(=O)Nc1ccc(S(=O)(=O)c2ccc(NC(=O)c3ccccc3O)cc2)cc1
IC50 [4]: > 1620 µM
IC50 [1]: 48.1 µM
IC50 (Plasmodium falciparum [2]): 20.7 µM
IC50 (Plasmodium falciparum [5]): 31.7 µM
IC50 (Plasmodium falciparum [3]): 29.2 µM
selectivity ratio [6]: > 77

Oc1ccc(Cl)cc1SSc1cc(Cl)ccc1O
IC50 [1]: 0.14 µM
IC50 (Plasmodium falciparum [2]): 12 µM
IC50 (Plasmodium falciparum [3]): 12.4 µM

Nc1ccc(S(=O)(=O)c2cc(O)ccc2O)cc1
IC50 [4]: > 1890 µM
IC50 [1]: 63.8 µM
IC50 (Plasmodium falciparum [2]): 3.6 µM
IC50 (Plasmodium falciparum [5]): 5.3 µM
IC50 (Plasmodium falciparum [3]): 0.79 µM
selectivity ratio [6]: > 472

CCOC(=O)c1cnccc1C
IC50 [1]: 4.9 µM
IC50 (Plasmodium falciparum [2]): > 49.9 µM
IC50 (Plasmodium falciparum [3]): > 49.9 µM

O=S(=O)(Nc1ccc(C(F)(F)F)cc1)c1cc(Cl)sc1Cl
IC50 [1]: 2.2 µM
IC50 (Plasmodium falciparum [2]): > 49.9 µM
IC50 (Plasmodium falciparum [3]): > 49.9 µM

O=S(=O)(Nc1cccc(Cl)c1)c1ccccc1
IC50 [4]: 31.3 µM
IC50 [1]: 195 µM
IC50 (Plasmodium falciparum [2]): > 49.9 µM
IC50 (Plasmodium falciparum [3]): > 49.9 µM
selectivity ratio [6]: < 0.62

CC(C)(C)S(=O)(=O)CC(=O)c1ccc(Cl)cc1Cl
IC50 [4]: > 1620 µM
IC50 [1]: 62.9 µM
IC50 (Plasmodium falciparum [2]): 84.1 µM
IC50 (Plasmodium falciparum [5]): > 204 µM
IC50 (Plasmodium falciparum [3]): 45.3 µM
selectivity ratio [6]: > 19.3

Cc1cccc(C)c1/C=C/S(=O)(=O)c1ccccc1
IC50 [4]: 706 µM
IC50 [1]: 448 µM
IC50 (Plasmodium falciparum [2]): > 50.1 µM
IC50 (Plasmodium falciparum [3]): > 50.1 µM
selectivity ratio [6]: < 14

Cc1ccc(S(=O)(=O)c2cc(O)ccc2O)cc1
IC50 [4]: > 1890 µM
IC50 [1]: 193 µM
IC50 (Plasmodium falciparum [2]): 64.3 µM
IC50 (Plasmodium falciparum [5]): 60.5 µM
IC50 (Plasmodium falciparum [3]): 37.8 µM
selectivity ratio [6]: > 29.6

CC(C)c1ccc(S(=O)(=O)c2ccc(C(C)C)cc2)cc1
IC50 [4]: 7.3 µM
IC50 [1]: 22.5 µM
IC50 (Plasmodium falciparum [2]): 23.5 µM
IC50 (Plasmodium falciparum [5]): 32.7 µM
IC50 (Plasmodium falciparum [3]): 18.5 µM
selectivity ratio [6]: 0.3

O=[N+]([O-])c1c(Cl)sc(Cl)c1S(=O)(=O)Nc1ccc(C(F)(F)F)cc1
IC50 [1]: 0.28 µM
IC50 (Plasmodium falciparum [2]): 16.4 µM
IC50 (Plasmodium falciparum [3]): 15.4 µM

O=S(=O)(c1ccc(O)cc1)c1cc(Cl)ccc1O
IC50 [4]: 107 µM
IC50 [1]: 115 µM
IC50 (Plasmodium falciparum [2]): 45.7 µM
IC50 (Plasmodium falciparum [5]): 80.8 µM
IC50 (Plasmodium falciparum [3]): 38.6 µM
selectivity ratio [6]: 2.3

Cc1ccc(S/C=C/S(=O)(=O)Cc2ccccc2)cc1
IC50 [4]: 0.85 µM
IC50 [1]: 0.52 µM
IC50 (Plasmodium falciparum [2]): 5.8 µM
IC50 (Plasmodium falciparum [3]): 3 µM
selectivity ratio [6]: 0.15

Nc1ncc(S(=O)(=O)c2ccc(NO)cc2)s1
IC50 [1]: 22 µM
IC50 (Plasmodium falciparum [2]): > 55.3 µM
IC50 (Plasmodium falciparum [5]): > 55.3 µM
IC50 (Plasmodium falciparum [3]): 0.3 µM

Oc1ccc(Cl)cc1SSSc1cc(Cl)ccc1O
IC50 [1]: 0.53 µM
IC50 (Plasmodium falciparum [2]): 1.4 µM
IC50 (Plasmodium falciparum [3]): 2.3 µM

Clc1ccc(SSSc2ccc(Cl)cc2)cc1
IC50 [1]: 0.63 µM
IC50 (Plasmodium falciparum [2]): 2.1 µM
IC50 (Plasmodium falciparum [3]): 2.5 µM

C=C/C(C)=C/[C@@]1(C)SC(=O)C(C)=C1O [THIOLACTOMYCIN]
IC50 [1]: > 330 µM
IC50 (Plasmodium falciparum [2]): 50 µM
IC50 (Plasmodium falciparum [3]): 50 µM

C/C=C/CCCCCCCC(=O)NS(=O)(=O)c1ccc(N)cc1
IC50 [1]: > 1000 µM
IC50 (Plasmodium falciparum [2]): > 49.9 µM
IC50 (Plasmodium falciparum [3]): > 49.9 µM

Cc1ccc(SSSc2ccc(C)cc2)cc1
IC50 [1]: 1.4 µM
IC50 (Plasmodium falciparum [2]): 1.4 µM
IC50 (Plasmodium falciparum [3]): 1.5 µM

NC1CCC(S(=O)(=O)c2cc(O)c3ccccc3c2O)CC1 (stereo unspecified)
IC50 [4]: 105 µM
IC50 [1]: 0.44 µM
IC50 (Plasmodium falciparum [2]): 20.4 µM
IC50 (Plasmodium falciparum [3]): 3.9 µM
selectivity ratio [6]: 5.3

Oc1ccccc1SSc1ccccc1O
IC50 [1]: 1.9 µM
IC50 (Plasmodium falciparum [2]): 15 µM
IC50 (Plasmodium falciparum [3]): 14.9 µM

Oc1ccc(Sc2ccc(O)cc2O)c(O)c1
IC50 [1]: 10.8 µM
IC50 (Plasmodium falciparum [2]): > 49.9 µM
IC50 (Plasmodium falciparum [3]): > 49.9 µM

CC(CN)CCC(C)(O)C(N)=O (stereo unspecified)
IC50 [1]: 0.24 µM
IC50 (Plasmodium falciparum [2]): 14.6 µM
IC50 (Plasmodium falciparum [3]): 24.7 µM

c1ccc(SSc2ccccc2)cc1
IC50 [4]: 124 µM
IC50 [1]: 0.65 µM
IC50 (Plasmodium falciparum [2]): 6.7 µM
IC50 (Plasmodium falciparum [3]): 5 µM
selectivity ratio [6]: 12.4

O=C(O)c1ccc(NS(=O)(=O)c2ccccc2)cc1O
IC50 [4]: > 2540 µM
IC50 [1]: 5 µM
IC50 (Plasmodium falciparum [2]): > 12.7 µM
IC50 (Plasmodium falciparum [3]): > 12.7 µM

C/C(=C/c1ccccc1)S(=O)(=O)c1ccccc1
IC50 [4]: 205 µM
IC50 [1]: 165 µM
IC50 (Plasmodium falciparum [2]): > 50.1 µM
IC50 (Plasmodium falciparum [3]): 28 µM
selectivity ratio [6]: < 4.1

Cc1ccc(S(=O)(=O)c2cc(O)c3ccccc3c2O)cc1
IC50 [4]: > 3180 µM
IC50 [1]: 0.38 µM
IC50 (Plasmodium falciparum [2]): 3.2 µM
IC50 (Plasmodium falciparum [3]): 3.6 µM
selectivity ratio [6]: > 1060

CCCCS(=O)(=O)CCOC(=O)c1ccc([N+](=O)[O-])cc1
IC50 [4]: 33.6 µM
IC50 [1]: 0.32 µM
IC50 (Plasmodium falciparum [2]): > 41.2 µM
IC50 (Plasmodium falciparum [3]): > 41.2 µM
selectivity ratio [6]: < 0.83

COc1ncnc(NS(=O)(=O)c2ccc(N)cc2)c1OC [SULFADOXINE]
IC50 [4]: > 1610 µM
IC50 [1]: > 1000 µM
IC50 (Plasmodium falciparum [2]): 6.1 µM
IC50 (Plasmodium falciparum [3]): 0.04 µM
selectivity ratio [6]: > 269

O=C(CN1CCN(c2ccc(CO)c(Br)c2)CC1)c1ccc([N+](=O)[O-])o1
IC50 [1]: 3.2 µM
IC50 (Plasmodium falciparum [2]): 8.9 µM
IC50 (Plasmodium falciparum [3]): 8.9 µM

Cc1ccc(S(=O)(=O)c2ccccc2)cc1
IC50 [4]: 134 µM
IC50 [1]: 158 µM
IC50 (Plasmodium falciparum [2]): 68.9 µM
IC50 (Plasmodium falciparum [5]): 112 µM
IC50 (Plasmodium falciparum [3]): 35.7 µM
selectivity ratio [6]: 1.9

Cc1cc(O)c(O)c(S(=O)(=O)c2ccc(N)cc2)c1
IC50 [4]: 27.6 µM
IC50 [1]: 27.2 µM
IC50 (Plasmodium falciparum [2]): 23.6 µM
IC50 (Plasmodium falciparum [5]): 3.4 µM
IC50 (Plasmodium falciparum [3]): 19.7 µM
selectivity ratio [6]: 1.2

Oc1ccc(S)cc1Cl
IC50 [1]: 2.8 µM
IC50 (Plasmodium falciparum [2]): 4.7 µM
IC50 (Plasmodium falciparum [3]): 5.2 µM

Nc1nc(O)c2cc(S(=O)(=O)c3ccc4ccccc4c3)ccc2n1
IC50 [4]: > 2850 µM
IC50 [1]: 18.3 µM
IC50 (Plasmodium falciparum [2]): 1.2 µM
IC50 (Plasmodium falciparum [5]): 1.4 µM
IC50 (Plasmodium falciparum [3]): 0.43 µM
selectivity ratio [6]: > 2850

Nc1ccc(S(=O)(=O)c2cc(O)c3ccccc3c2O)c(Cl)c1
IC50 [1]: 0.13 µM
IC50 (Plasmodium falciparum [2]): 5.5 µM
IC50 (Plasmodium falciparum [3]): 0.01 µM

Oc1c(Cl)cc(SSc2cc(Cl)c(O)c(Cl)c2Cl)c(Cl)c1Cl
IC50 [1]: 0.24 µM
IC50 (Plasmodium falciparum [2]): 5.5 µM
IC50 (Plasmodium falciparum [3]): 3.9 µM

O=[N+]([O-])c1cc(S(=O)(=O)Nc2cc(C(F)(F)F)cc(C(F)(F)F)c2)sc1Nc1cc(C(F)(F)F)cc(C(F)(F)F)c1
IC50 [1]: 5.2 µM
IC50 (Plasmodium falciparum [2]): 11.4 µM
IC50 (Plasmodium falciparum [3]): 10.3 µM

COc1ccc(C(=O)CSS(=O)(=O)c2ccccc2)cc1
IC50 [1]: 1.5 µM
IC50 (Plasmodium falciparum [2]): 22.5 µM
IC50 (Plasmodium falciparum [3]): 22.5 µM
